Series [1] deals with OATP2B1 (Homo sapiens, UniProt O94956). Description: OATP2B1 uptake inhibition in transfected HEK cells. The format is in vitro ADME. The method in brief: (§1)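 HEK cells overexpressing NTCP, OAT1, OAT3, OATP2B1, OCT1 or OCT2 were incubated with probe substrate. Pairs were estrone 3-sulfate/cyclosporin A (NTCP), PAH/probenecid (OAT1), furosemide/probenecid (OAT3), estrone 3-sulfate/glibenclamide (OATP2B1), 3H-MPP+/decynium 22 (OCT1) and 3H-MPP+/imipramine (OCT2). IC50 was determined with and without test compound, at ≤50 µM for the parent and ≤10 µM for the metabolite.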

A short description of series [2]: Phase I study: darolutamide effect on rosuvastatin pharmacokinetics. The format is in vivo, human. The settings on record: darolutamide 600 mg BID with single dose rosuvastatin 5 mg.
The conditions of series [3]: darolutamide 600 mg; ref data on file; cited from earlier work.
Series [4] has as its target T1, BCRP (Homo sapiens, UniProt Q9UNQ0).
T1 sequence (Q9UNQ0 1-655): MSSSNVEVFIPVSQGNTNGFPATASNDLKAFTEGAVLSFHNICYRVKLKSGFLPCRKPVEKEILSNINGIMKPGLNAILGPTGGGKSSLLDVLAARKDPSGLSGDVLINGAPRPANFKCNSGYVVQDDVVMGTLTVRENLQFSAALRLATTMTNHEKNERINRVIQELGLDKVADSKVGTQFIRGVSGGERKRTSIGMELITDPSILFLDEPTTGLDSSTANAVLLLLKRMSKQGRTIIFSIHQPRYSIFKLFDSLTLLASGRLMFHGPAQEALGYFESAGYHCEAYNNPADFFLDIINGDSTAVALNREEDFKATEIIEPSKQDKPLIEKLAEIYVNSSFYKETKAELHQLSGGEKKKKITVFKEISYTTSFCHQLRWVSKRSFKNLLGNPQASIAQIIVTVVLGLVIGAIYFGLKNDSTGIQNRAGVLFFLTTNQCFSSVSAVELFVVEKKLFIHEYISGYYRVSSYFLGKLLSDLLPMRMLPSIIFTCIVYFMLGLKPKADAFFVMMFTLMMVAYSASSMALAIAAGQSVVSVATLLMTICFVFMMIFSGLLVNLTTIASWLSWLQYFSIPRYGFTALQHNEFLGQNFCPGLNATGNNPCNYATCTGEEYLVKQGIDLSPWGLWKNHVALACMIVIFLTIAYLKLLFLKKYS
Description: Efflux in CPT-B1 cells. The series is classed as in vitro ADME. The settings on record: Caco-2. The method in brief: (§2)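 Bidirectional transport was measured in wildtype Caco-2 cells and in proprietary derivatives with reduced BCRP (CPT-B1) or P-gp (CPT-P1) expression. Test compound was used at 0.5, 2 and 10 μM in wildtype cells and at 2 μM in the reduced-expression lines. Probe substrates served as positive controls and reference inhibitors as negative controls. Efflux ratios were calculated.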
Background: Caco-2 monolayers are a common model of the intestinal barrier.

In series [5] the test system is CYP3A4. The settings on record: healthy volunteers; ref data on file; cited from earlier work.
The format of series [6] is in vivo, human. The settings on record: healthy male volunteers.
Series [7] relates to P-gp and BCRP. Description: Efflux in wildtype Caco-2 cells. The series is classed as in vitro ADME. The settings on record: human. The essentials:
as §2

Series [8] addresses NTCP (Homo sapiens, UniProt Q14973). As to the kind of experiment: NTCP uptake inhibition in transfected HEK cells. The format is in vitro ADME. The method in brief: as §1
In series [9] the target is T2, P-gp (Homo sapiens, UniProt P08183). As to the kind of experiment: P-gp inhibition in Caco-2 cells. The format is in vitro ADME. The essentials: (§3)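 Efflux transporter inhibition in Caco-2 monolayers. Test compound at 0.25–60 μM. Probe/reference-inhibitor pairs were digoxin/cyclosporin A (P-gp) and cladribine/Ko143 (BCRP). Probe transport was measured with and without test compound, and IC50 was derived from that inhibition.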

Series [10] has as its target T1, BCRP. As to the kind of experiment: BCRP inhibition in Caco-2 cells. The series is classed as in vitro ADME. The essentials: as §3
Series [11] has as its target T2, P-gp. Description: Efflux in CPT-P1 cells. The format is in vitro ADME. The settings on record: Caco-2. The essentials: as §2
The conditions of series [12]: rodents; cited from earlier work.
For series [13] the following is noted: cited from earlier work.
Series [14] deals with CYP1A2. The format is in vitro ADME. The settings on record: primary human hepatocytes, three donors, 3 days dosing, 0.005–10 mg/l.
In series [15] the test system is CYP2B6. The series is classed as in vitro ADME. The settings on record: primary human hepatocytes, three donors, 3 days dosing, 0.005–10 mg/l.
For series [16], the target named is T1, BCRP. Description: Efflux in BCRP-MDCK cells. The format is in vitro ADME. The settings on record: reduced in the presence of BCRP-specific inhibitor Ko143.
Series [17] addresses T3, UGT1A1 (Homo sapiens, UniProt P22309).
T3 sequence (P22309 26-533): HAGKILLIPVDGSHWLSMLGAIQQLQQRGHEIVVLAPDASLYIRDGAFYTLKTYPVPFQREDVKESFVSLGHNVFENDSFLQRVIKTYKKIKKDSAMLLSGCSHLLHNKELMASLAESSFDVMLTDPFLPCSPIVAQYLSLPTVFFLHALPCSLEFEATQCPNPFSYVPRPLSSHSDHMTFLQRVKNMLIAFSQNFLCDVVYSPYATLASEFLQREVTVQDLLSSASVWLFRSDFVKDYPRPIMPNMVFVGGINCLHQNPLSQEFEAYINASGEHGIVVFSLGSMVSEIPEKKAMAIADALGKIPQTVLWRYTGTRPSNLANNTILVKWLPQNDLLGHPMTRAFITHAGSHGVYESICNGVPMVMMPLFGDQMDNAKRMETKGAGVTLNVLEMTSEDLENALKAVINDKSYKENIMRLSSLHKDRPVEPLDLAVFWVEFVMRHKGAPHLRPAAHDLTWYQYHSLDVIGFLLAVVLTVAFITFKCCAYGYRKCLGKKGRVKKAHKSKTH
Description: UGT1A1 inhibition in human liver microsomes. The series is classed as in vitro ADME. The settings on record: read-out: Ki, UGT1A1. The essentials: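 Glucuronidation of UGT-selective substrates was measured in human liver microsomes with and without test compound, using a rank-order approach. Standard inhibitors for each isoform were incubated in parallel as positive controls.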

T2 sequence (P08183 whole entry): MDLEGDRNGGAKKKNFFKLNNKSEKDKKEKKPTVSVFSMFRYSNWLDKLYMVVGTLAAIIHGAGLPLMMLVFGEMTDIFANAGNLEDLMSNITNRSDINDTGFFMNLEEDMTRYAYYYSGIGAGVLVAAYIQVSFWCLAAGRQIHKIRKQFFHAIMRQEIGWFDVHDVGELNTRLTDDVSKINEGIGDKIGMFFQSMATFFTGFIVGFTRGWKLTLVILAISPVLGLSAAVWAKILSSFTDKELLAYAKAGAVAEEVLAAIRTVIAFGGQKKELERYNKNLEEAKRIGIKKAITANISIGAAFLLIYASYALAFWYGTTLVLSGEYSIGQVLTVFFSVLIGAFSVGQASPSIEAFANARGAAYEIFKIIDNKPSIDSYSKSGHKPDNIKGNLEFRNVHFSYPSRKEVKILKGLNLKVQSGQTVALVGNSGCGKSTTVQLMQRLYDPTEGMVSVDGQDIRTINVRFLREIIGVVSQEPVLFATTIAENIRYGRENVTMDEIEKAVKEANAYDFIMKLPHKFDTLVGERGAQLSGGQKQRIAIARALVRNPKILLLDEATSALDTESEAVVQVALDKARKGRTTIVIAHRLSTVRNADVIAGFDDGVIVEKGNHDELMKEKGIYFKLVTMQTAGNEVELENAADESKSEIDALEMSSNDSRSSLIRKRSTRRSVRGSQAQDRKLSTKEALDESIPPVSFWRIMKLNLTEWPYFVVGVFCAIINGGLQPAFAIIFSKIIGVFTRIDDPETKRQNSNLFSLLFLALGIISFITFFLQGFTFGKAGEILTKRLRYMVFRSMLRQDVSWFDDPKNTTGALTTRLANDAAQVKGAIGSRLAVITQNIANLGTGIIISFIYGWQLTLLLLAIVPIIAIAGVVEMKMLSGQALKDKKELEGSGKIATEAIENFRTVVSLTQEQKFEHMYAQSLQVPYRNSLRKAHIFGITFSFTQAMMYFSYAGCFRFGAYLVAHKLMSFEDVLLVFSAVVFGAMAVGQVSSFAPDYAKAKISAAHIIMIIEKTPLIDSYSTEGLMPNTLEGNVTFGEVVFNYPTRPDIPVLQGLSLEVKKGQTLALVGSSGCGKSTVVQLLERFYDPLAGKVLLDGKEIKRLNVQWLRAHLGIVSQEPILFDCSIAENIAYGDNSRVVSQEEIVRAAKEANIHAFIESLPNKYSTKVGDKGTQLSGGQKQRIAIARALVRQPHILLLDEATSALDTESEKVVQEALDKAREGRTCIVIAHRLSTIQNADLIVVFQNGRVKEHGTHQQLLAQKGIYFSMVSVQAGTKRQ
Sequence of NTCP (Q14973 whole entry): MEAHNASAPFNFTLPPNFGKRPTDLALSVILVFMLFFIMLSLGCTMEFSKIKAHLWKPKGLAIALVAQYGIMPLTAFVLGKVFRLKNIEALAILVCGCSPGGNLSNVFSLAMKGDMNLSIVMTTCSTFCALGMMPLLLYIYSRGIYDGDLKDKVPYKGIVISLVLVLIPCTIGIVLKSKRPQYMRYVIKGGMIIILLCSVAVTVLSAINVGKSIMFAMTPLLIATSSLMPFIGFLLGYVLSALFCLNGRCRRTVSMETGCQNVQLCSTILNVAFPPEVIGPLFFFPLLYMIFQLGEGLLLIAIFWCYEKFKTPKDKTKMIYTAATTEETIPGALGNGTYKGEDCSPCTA
Sequence of OATP2B1 (O94956 whole entry): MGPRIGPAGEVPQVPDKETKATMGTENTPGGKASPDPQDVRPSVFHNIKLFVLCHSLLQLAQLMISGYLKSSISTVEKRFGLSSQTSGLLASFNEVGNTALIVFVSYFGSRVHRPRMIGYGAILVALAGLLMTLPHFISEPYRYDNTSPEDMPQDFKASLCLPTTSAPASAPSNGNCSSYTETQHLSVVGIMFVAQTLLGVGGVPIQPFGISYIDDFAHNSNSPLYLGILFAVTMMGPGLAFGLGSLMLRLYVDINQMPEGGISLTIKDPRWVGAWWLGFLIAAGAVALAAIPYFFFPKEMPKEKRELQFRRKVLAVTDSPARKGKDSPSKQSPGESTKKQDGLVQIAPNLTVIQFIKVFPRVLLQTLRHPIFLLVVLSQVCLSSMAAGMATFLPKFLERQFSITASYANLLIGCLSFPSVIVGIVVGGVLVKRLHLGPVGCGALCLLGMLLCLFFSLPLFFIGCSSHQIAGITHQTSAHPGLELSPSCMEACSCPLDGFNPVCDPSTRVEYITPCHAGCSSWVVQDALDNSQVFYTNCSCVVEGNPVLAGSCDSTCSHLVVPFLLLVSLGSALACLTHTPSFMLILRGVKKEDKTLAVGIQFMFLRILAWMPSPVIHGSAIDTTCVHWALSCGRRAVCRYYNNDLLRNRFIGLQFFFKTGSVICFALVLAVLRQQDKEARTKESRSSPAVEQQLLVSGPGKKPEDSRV

As for `CC(O)c1cc(C(=O)N[C@@H](C)Cn2ccc(-c3ccc(C#N)c(Cl)c3)n2)[nH]n1` (stereo partly shown) [Darolutamide, darolutamide], the IC50 – broadly, the point on the concentration scale where inhibition reaches its midpoint – was over 50 µM in series [1], over 50 µM in series [8], 16.4 µM in [9] and 1.3 µM in series [10]. Further, in series [2], the “effect of rosuvastatin on darolutamide exposure” value was “no clinically relevant effects”. Besides, the “clinically relevant intestinal concentration” value in [3] is given as 270 µM. Besides, the values for the efflux ratio at 2 μM in series [4], in series [7] and in series [11] were 36, 98 and 3.6, respectively. Moreover, in series [5], the “share of clearance attributed to CYP3A4 metabolism” value is given as 30%. In series [6], the “safety with concomitant dabigatran etexilate or midazolam” value is on record as “No safety concerns were identified”. The efflux ratio (commonly a quotient of directional permeabilities that is used to spot active efflux) at 0.5 μM in series [7] came out at 78. In addition, the efflux ratio at 10 μM in [7] is 14. In series [12], the “penetration of the blood-brain barrier” value was “low penetration”.

Regarding `CC(=O)c1cc(C(=O)N[C@@H](C)Cn2ccc(-c3ccc(C#N)c(Cl)c3)n2)[nH]n1` [Keto-darolutamide, keto-darolutamide], the “fraction unbound in human plasma, fold lower compared with darolutamide” value in [13] was ~ 40 fold. Besides, the “maximal fold induction of CYP1A2” value in series [14] is under 2 fold. Further, the “maximal fold induction of CYP2B6” value in [15] is given as under 2 fold. In series [16], the efflux ratio is over 2. In addition, the Ki (in general, the equilibrium dissociation constant of an inhibitor or competing ligand from its target) in series [17] was found to be 8.13 µM.

The record behind these values is article PMC6828636 (European Journal of Drug Metabolism and Pharmacokinetics, 2019).
